Measurements from publication PMC4059610 (Cell, 2014).
One block for each substance: values may come before it.

Legend:
WRC (2MBP-ΔWRC) = test: MBP pull-down by immobilized 2MBP-ΔWRC; assay type: binding, human; conditions: data not shown
How it was run: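 Bait was immobilized 2MBP-ΔWRC, either wild type or the AW form (R106A/G110W in Abi2). It was mixed on affinity beads with a 5- to 10-fold excess of GST-tagged receptor cytoplasmic tails, purified by glutathione affinity chromatography with or without ion exchange and size exclusion. Beads were incubated and washed, then eluted with maltose. Retained proteins were seen on Coomassie-stained gels.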

WRC = conditions: ref Nakao et al., 2008, Tai et al., 2010 (PCDH10, PCDH19), Bernadskaya et al., 2012, Stavoe et al., 2012 (DCC), 2012 (ROBO1), Karpushev et al., 2011 (ENaC); cited from earlier work
[1] = system: endogenous PCDH10/WRC interaction; test: Co-immunoprecipitation of WRC; assay type: binding; conditions: 5 mM WIRS peptide, anti-WAVE1, mouse brain lysate, n = 7, p = 0.00003, Fig. 6B
[2] = system: 2MBP-ΔWRC / GST-hPCDH10 CT interaction; test: Competition of 2MBP-ΔWRC pull-down of PCDH10 CT; assay type: binding, human; conditions: Fig. 1D
How it was run: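 Immobilized 2MBP-ΔWRC bait was mixed on affinity beads with a 5- to 10-fold excess of GST-tagged PCDH10 cytoplasmic tail prey, with wild-type WIRS peptide or T8A/F9A mutant peptide as competitor. After incubation and washing, bound proteins were eluted with maltose.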

WRC / Arp2/3 complex = test: Arp2/3-mediated pyrene-actin assembly assay; assay type: biochemical; conditions: minimal WIRS peptide; 100 nM WRC217, Fig. 5A
endogenous WRC = test: GST-PCDH10 CT pull-down of endogenous WRC from mouse brain lysate; assay type: binding; conditions: 100 μM WIRS peptide, Fig. 6A
How it was run: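 Immobilized GST-PCDH10 cytoplasmic tail was incubated with mouse brain lysate on glutathione affinity beads. Competitor was buffer or 100 μM WIRS peptide, either wild type or T8A/F9A mutant. Beads were washed and bound proteins eluted with reduced glutathione. Retained endogenous WRC was detected by Western blot.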

Substance: FAT2: protocadherin FAT2, WIRS motif only found in human, mouse and chicken
Binding to WRC in vitro using its WIRS motif (WRC (2MBP-ΔWRC)): binds the WRC in vitro using its WIRS motif

Substance: DCC: netrin receptor
Previously shown interaction with the WRC, biochemical or genetic (WRC): previously shown to interact with the WRC biochemically or genetically

Blocking of PCDH10 CT binding to 2MBP-ΔWRC [2]: blocked this interaction
Substance: WIRS peptide: peptide containing the conserved sequence RSFSTFGKE of PCDH10 (WRC interacting receptor sequence)
Effect on co-immunoprecipitation of PCDH10 with WRC [1]: weakened
Effect on Rac1 stimulation of WRC activity (WRC / Arp2/3 complex): had no effect on Rac1 stimulation
Blocking of GST-PCDH10 CT pull-down of endogenous WRC (endogenous WRC): completely blocked the interaction
